Test results published in PubChem BioAssay AID588627 (Johns Hopkins Ion Channel Center, 2011).
Hit rate of the full screen: of about 310,000 compounds, about 1,400 (0.45%) were called active. The sample holds actives, similar compounds and a random draw of the others, so the mix is not that of the screen.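 How the source made its calls: active means calcium response B-score plate-corrected fluorescence ratio at least 3 library SD, with starting fluorescence B-score inside 5 SD; inactive means the rest.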

What follows are molecules tested against Mas-related G-protein coupled receptor member X1 (Homo sapiens) (UniProt Q96LB2) (assay: agonists of human MrgX1 receptor, primary screen, HEK293 cells, Fluo-4 calcium flux (AID 588627;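 on B-score: B-score of the peak-minus-trough calcium fluorescence change over baseline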)). Details: Fluo-4 calcium fluorescence, agonist mode, at 10 µM; stronger effect = higher value.
Mas-related G-protein coupled receptor member X1 (Homo sapiens), sequence (Q96LB2 whole entry, looked up): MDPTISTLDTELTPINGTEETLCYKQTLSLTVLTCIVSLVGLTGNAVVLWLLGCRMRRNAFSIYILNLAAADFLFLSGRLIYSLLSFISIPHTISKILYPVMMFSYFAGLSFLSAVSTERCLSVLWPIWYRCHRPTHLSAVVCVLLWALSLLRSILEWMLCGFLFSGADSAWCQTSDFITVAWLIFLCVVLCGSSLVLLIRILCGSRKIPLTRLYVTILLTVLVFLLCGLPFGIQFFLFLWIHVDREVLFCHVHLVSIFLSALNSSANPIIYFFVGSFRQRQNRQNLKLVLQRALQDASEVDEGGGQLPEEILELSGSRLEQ
In short: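 System – MrgX1-expressing HEK293 cells · Incubation – cells plated overnight, dye loaded 0.5 h 37 °C, 0.5 h room temperature · Technique – kinetic Fluo-4 NW fluorescence of intracellular calcium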

| Compound | B-score |
| --- | --- |
| COc1ccc2c(c1)[C@]13CCCCC1C(C2)N(C)CC3 (stereo not given in full) | inactive |
| O=C1NC(=O)N(Cc2ccco2)C(=O)/C1=C\c1ccc(-c2ccc(F)cc2)o1 | 28.4 (active) |
| CCN(N=Nc1nonc1OC)c1nonc1OC | inactive |
| CCCCC(=O)N/N=C/c1c(O)n(CCC2=CCCCC2)c(=O)[nH]c1=O | inactive |
| CCCCC(=O)N/N=C/c1c(O)n(-c2ccccc2)c(=O)[nH]c1=O | inactive |
| O=C1NC(=O)N(Cc2ccco2)C(=O)/C1=C\c1cccn1CCOc1ccccc1 | inactive |
| CC1=C(C(=O)Nc2ccccc2)S(=O)(=O)CCO1 | inactive |
| CCCCC(=O)N/N=C/c1c(O)n(CC)c(=S)n(CC)c1=O | 66 (active) |
| Cc1ccc2c(c1)=C/C(=C\c1c(O)[nH]c(=O)[nH]c1=O)C(=O)N=2 | inactive |
| Cc1cc(/C=C2/C(=O)NC(=O)N(Cc3ccco3)C2=O)c(C)n1-c1ccc(C(=O)O)cc1 | inactive |
